Source: PubChem (Johns Hopkins Ion Channel Center)
In the library only some 3% were active in any assay of this set; here they are far more common.
TRPC6 act – activates the mouse TRPC6 cation channel. Q61143. HEK293-TRPC6 membrane potential dye fluorescence; hits give high values. B-score at 10 µM. hit rate 0.13% among 310,000;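 active = B-score of the integrated fluorescence ratio above library mean plus 3 SD, and starting fluorescence ratio within library mean plus 5 SD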;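 also: higher score means more depolarization so channel activation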
TRPC4 PAM – allosteric potentiators of mouse TRPC4 channel; Q9QUQ5; HEK293 TRPC4beta/mu-opioid, DAMGO EC20, Fluo-4 Ca2+ flux; hits give high values; B-score at 10 µM; hit rate 0.42% among 310,000; AID 2227;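 active = B-score of calcium response area above 5 SD of library B-scores, with initial fluorescence ratio within 5 SD of library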;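 also: B-score of integrated fluorescence ratio over time as area under calcium response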
TRPC4 inh – TRPC4 (mouse) channel inhibition. AID 2247. B-score at 10 µM. Q9QUQ5. hit rate 0.39% among 300,000. HEK293 TRPC4beta/mu-opioid, DAMGO-evoked Fluo4 calcium flux; hits give low values;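 active = B-score over 3 SD under the library average, no early fluorescence shift, positive overall ratio signal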
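Test system – stable TRPC4beta/mu-opioid receptor HEK293 cells · Probe or stimulus – DAMGO, a submaximal dose followed by a maximal one · Dosing – one concentration per compound · Signal – Fluo4 calcium fluorescence by kinetic imaging, 5 s 1 Hz baseline · Evaluation – per-well B score of integrated baseline-normalized Fluo4 ratio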
TRPC4 agonist – activators of mouse TRPC4 channel; HEK293 TRPC4beta/mu-opioid, Fluo4 calcium fluorescence; hits give high values; B-score at 10 µM; hit rate 0.49% among 310,000; AID 2237;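 active = B-score above 5 SD of library B-scores, and initial fluorescence ratio not above library mean plus 5 SD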;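 also: positive B-score marks a calcium rise read as TRPC4 activation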
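System – HEK293 cells stably co-expressing mouse TRPC4beta and mu-opioid receptor · Signal – Fluo4 calcium-sensitive dye fluorescence, kinetic, 1 Hz baseline · Benchmarks – buffer (low) and maximal DAMGO (high) · Read-out – B score of integrated fluorescence ratio per well · Incubation – dye loading 45 min room temperature, 110 s kinetic read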
Kir21 inh – inhibitors of mouse Kir2.1 inward-rectifier potassium channel. HEK293-Kir2.1, FluxOR thallium flux fluorescence; hits give low values. B-score at 10 µM. hit rate 0.85% among 310,000;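 active = fluorescence ratio B-score at or below minus 3 SD of library scores, with starting-brightness B-score within 2 SD, cut at about -4.2 in these data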;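 also: channel flux triggered by added potassium and thallium sulfate stimulus; B-score of peak minus minimum fluorescence over baseline after thallium stimulus; more negative B-score means stronger Kir2.1 block with less thallium influx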
TRPC6 inhibitor – blocks the mouse TRPC6 cation channel; HEK293-TRPC6, membrane potential dye, ACh-evoked depolarization; hits give low values; Q61143; AID 2553; B-score at 10 µM; hit rate 1.1% among 310,000;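 active = B-score under library mean minus 3 SD, initial fluorescence not abnormally high, positive integrated signal ratio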;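 also: B-score derived from integrated fluorescence ratio over the kinetic read; more negative B-score means stronger inhibition of depolarization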
Active calls of the source: *; i = inactive.

SMILES | TRPC6 act | TRPC4 PAM | TRPC4 inh | TRPC4 agonist | Kir21 inh | TRPC6 inhibitor
O=C(NCCc1c[nH]c2ccccc12)c1cnccn1 | i | i | i | i | 0.28 | i
O=C(NC1CCCN(Cc2ccc(Cl)cc2)C1)c1ccoc1 (stereo unspecified) | i | i | i | 43* | 1.1 | i
Cc1cc(=O)nc2c3ccccc3n(C(C)C(=O)NCCN3CCOCC3)n12 (stereo unspecified) | i | i | i | i | 0.15 | i
CC(Oc1ccc(Br)cc1)C(=O)Nn1c(=S)[nH]c2ncccc2c1=O (stereo unspecified) | i | i | i | i | -1.4 | i
CN(C)CCCOC(=O)c1ccccc1 | i | i | i | i | 0.37 | i
C=CCNc1nc2c(c(=O)[nH]c(=O)n2C)n1CCCc1ccccc1 | i | i | i | i | 0.5 | i
COc1ccc(CC(=O)Nc2ccccc2N2CCCCC2)cc1OC | i | i | i | i | -6.2* | i
COc1ccc(NC(=O)Nc2ccc(C(C)C)cc2)cc1 | i | i | -6* | i | 0.02 | i
CN(C)CCNc1ncnc2ccccc12 | i | 11* | i | i | 0.6 | i
COc1cc(CN2CCCC(C(=O)c3ccc4c5c(cccc35)CC4)C2)cc(OC)c1O (stereo unspecified) | i | i | i | 44* | -2.6 | i
O=C1NC(c2cccc([N+](=O)[O-])c2)Oc2ccccc21 (stereo unspecified) | i | i | i | i | -2.5 | i
Cc1cccc(Cn2c(N3CCN(C)CC3)nc3c2c(=O)n(C)c(=O)n3C)c1 | i | i | i | i | 0.25 | i
CCOC(=O)N1CCN(C(=O)CS(=O)Cc2nc(-c3ccc(OC)c(OC)c3)oc2C)CC1 (stereo unspecified) | i | i | i | i | -0.1 | i
COc1ccc(C(CNC(=O)C(C)c2ccc3cc(OC)ccc3c2)N(C)C)cc1 (stereo unspecified) | i | i | i | 204* | -4.9* | i
C=CCS(=O)(=O)N1CCCC(N2CCN(c3ccccc3OC)CC2)C1 (stereo unspecified) | i | i | i | i | 0.13 | i
COc1ccc(N2CCN(CCCNC(=O)c3ccc(CS(=O)(=O)c4ccc(OC)cc4)o3)CC2)cc1 | i | i | -6* | i | -2.3 | i
Cc1cc(F)ccc1S(=O)(=O)N1CCCOC1CNC(=O)C(=O)NCc1cccnc1 (stereo unspecified) | i | i | i | i | -1.6 | i
CC(=O)c1c(C)nc(-c2ccccc2)nc1NC(=O)C(C)C | i | i | i | i | 0.75 | i
Cc1ccc(NC(=O)NCC(c2ccccc2)N(C)C)cc1 (stereo unspecified) | i | i | i | 46* | 0.35 | i
CN(C(=O)CCc1ccccc1F)C1CCCN(Cc2ccccc2F)C1 (stereo unspecified) | i | i | i | i | -0.83 | i
Cc1cccc(CCN(C(=O)c2snc(C(N)=O)c2N)C(C(=O)NCC2CCCO2)c2ccc(F)cc2)c1 (stereo unspecified) | i | i | -7* | i | 0.6 | i
COc1ccc(/C=C(\NC(=O)c2ccco2)C(=O)NC(Cc2ccccc2)C(=O)O)cc1 (stereo unspecified) | i | i | i | i | 2.2 | i
CC(=O)C1=C(S(=O)(=O)c2ccc(C)cc2)CS(=O)(=O)C1 | i | i | -7* | i | -3.4 | i
C/C(=C\C(=O)c1ccc(Cl)s1)N(C)C | i | i | i | i | -0.3 | i
CCN(Cc1ccccc1)S(=O)(=O)c1c(C)[nH]c(C)c1C(=O)N1CCCCC1 | i | i | i | i | 2.6 | i
c1ccc2c(c1)nnn2-c1ncnc2sc3c(c12)CCCC3 | i | i | -6* | i | 0.69 | i
O=S(=O)(c1ccc(F)c(F)c1)N1CCCc2ccccc21 | i | i | i | i | -5.4* | i
COc1ccccc1CC(=O)N1CCN(S(=O)(=O)c2ccccc2)CC1 | i | 20* | i | i | -1.4 | i
